The source of these data is ChEMBL document CHEMBL4028879, “Structure-Activity Relationship Studies of Pyrimido[5,4-b]indoles as Selective Toll-Like Receptor 4 Ligands” (J Med Chem, 2017).

The EC50 is the concentration needed to bring the measured effect to its halfway point.

For data set [1], the target named is T1, Toll-like receptor 4 (Homo sapiens, UniProt O00206). In words: Agonist activity at human TLR4 expressed in HEK293 blue cells assessed as induction of NF-kappaB activation-mediated SEAP production after 20 to 24 hrs by colorimetric assay. Type of data set: cell-based. The method in brief:
(§1)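 HEK-Blue cells expressing human or mouse TLR4, 2.5 × 10⁴/well in DMEM with 10% FBS, pyruvate, glutamine and antibiotics. Graded doses from 20 mM DMSO stocks, final DMSO 0.05%. Supernatants harvested after 20–24 h; SEAP read by colorimetric substrate at 630 nm. EC50 taken as the concentration giving 50% of maximal activation. LPS 100 ng/mL served as positive control.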

In data set [2] the test system is Mus musculus. The data set can be described thus: Immunostimulatory activity in wild type C57BL/6 mouse assessed as induction of IL-6 levels in serum at 20 nmol, iv measured at 3 hrs post dose by Luminex beads assay. Type of data set: functional, organism-based. The method, boiled down:
(§2)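 Seven- to nine-week-old wild-type C57BL/6 mice (n = 6) injected iv with 20 nmol/animal in 0.1% DMSO in saline. Sera collected 3 h after injection; IL-6, IP-10 and KC quantified by Luminex bead assay, detection limit 2.56 pg/mL. Kruskal–Wallis test with Dunn's post hoc test.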

Data set [3] has as its target T2, Toll-like receptor 4 (Mus musculus) (UniProt Q9QUK6).
T2 sequence (whole entry): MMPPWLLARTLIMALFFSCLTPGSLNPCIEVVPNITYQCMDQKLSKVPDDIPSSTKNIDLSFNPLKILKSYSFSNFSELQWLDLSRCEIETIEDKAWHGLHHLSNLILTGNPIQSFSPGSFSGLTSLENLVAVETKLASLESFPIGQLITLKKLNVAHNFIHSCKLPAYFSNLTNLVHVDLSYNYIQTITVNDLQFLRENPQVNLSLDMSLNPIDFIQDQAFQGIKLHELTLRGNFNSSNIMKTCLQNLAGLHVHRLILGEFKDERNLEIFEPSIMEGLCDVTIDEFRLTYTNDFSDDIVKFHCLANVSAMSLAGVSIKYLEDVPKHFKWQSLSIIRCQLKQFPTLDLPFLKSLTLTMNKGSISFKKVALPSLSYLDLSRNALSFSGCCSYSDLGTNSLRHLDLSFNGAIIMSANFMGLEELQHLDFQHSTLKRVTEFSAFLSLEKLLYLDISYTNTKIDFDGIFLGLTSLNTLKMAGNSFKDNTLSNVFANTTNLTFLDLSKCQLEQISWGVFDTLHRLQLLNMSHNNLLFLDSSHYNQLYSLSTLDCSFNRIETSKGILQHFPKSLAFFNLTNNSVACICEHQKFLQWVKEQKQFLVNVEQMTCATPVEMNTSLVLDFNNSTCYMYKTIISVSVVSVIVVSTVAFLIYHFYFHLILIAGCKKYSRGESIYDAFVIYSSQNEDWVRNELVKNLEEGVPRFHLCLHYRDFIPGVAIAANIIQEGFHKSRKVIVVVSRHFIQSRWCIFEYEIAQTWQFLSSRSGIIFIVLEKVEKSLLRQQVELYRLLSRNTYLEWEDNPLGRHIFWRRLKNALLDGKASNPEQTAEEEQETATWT
The data set can be described thus: Agonist activity at TLR4 in C57BL/6 mouse primary BMDC assessed as induction of CCL5 release at 0.1 to 10 uM after 18 hrs by ELISA. The method, boiled down:
(§3)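 BMDC from C57BL/6 mice, 1 × 10⁵ cells/well in RPMI 1640 with 10% FBS and penicillin/streptomycin. Graded doses for 18 h at 37°C, 5% CO₂. IL-6 or CCL5 in supernatants measured by ELISA, detection limit 15 pg/mL. Positive control ultrapure LPS-EB 10 ng/mL. Significance by two-way ANOVA with Dunnett's post hoc test.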
A general note: In an ELISA, binding on a coated surface is turned into a signal by an enzyme label.

Data set [4] concerns the target T3, Toll-like receptor 4 (Mus musculus, UniProt Q9QUK6).
T3 sequence (Q9QUK6 whole entry): T2 sequence (whole entry)
In words: Agonist activity at mouse TLR4 expressed in HEK293 blue cells assessed as induction of NF-kappaB activation-mediated SEAP production after 20 to 24 hrs by colorimetric assay. The class given is cell-based. The method, boiled down:
as §1

Data set [5] concerns the target T2, Toll-like receptor 4 (Mus musculus). The data set can be described thus: Agonist activity at TLR4 in C57BL/6 mouse BMDC assessed as induction of IL-6 release at 0.1 to 10 uM after 18 hrs by ELISA. The method, boiled down: as §3
For a further data set, the system named is HepG2. In words: Cytotoxicity against human HepG2 cells assessed as reduction in cell viability at 5 uM after 18 hrs by MTT assay. The following applies: hepg2, 18 h. The class given is cell-based. The method, boiled down: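 HepG2 cells, 1 × 10⁴/well, exposed overnight (18 h) to 5 μM compound. MTT 0.5 mg/mL then added for six or more hours, followed by lysis and absorbance reading. Mean ± SEM of representative data from three independent experiments.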
(Tetrazolium dyes change colour on reduction, which living cells bring about.)

Data set [6] concerns the target T2, Toll-like receptor 4 (Mus musculus). The data set can be described thus: Agonist activity at mouse TLR4 expressed in HEK293 blue cells assessed as induction of NF-kappaB activation-mediated SEAP production by measuring AUC after 20 to 24 hrs by colorimetric assay relative to N-cyclohexyl-2-(5-methyl-4-oxo-3-phenyl-4,5-dihydro-3H-pyrimido[5,4-b]indol-2-ylthio)acetamide. Type of data set: cell-based.

Data set [7] shares this target. The data set can be described thus: Agonist activity at TLR4 in C57BL/6 mouse primary BMDC assessed as induction of IL-6 release at 5 uM after 18 hrs by ELISA relative to N-cyclohexyl-2-(5-methyl-4-oxo-3-phenyl-4,5-dihydro-3H-pyrimido[5,4-b]indol-2-ylthio)acetamide.
Data set [8] concerns Mus musculus. The data set can be described thus: Immunostimulatory activity in wild type C57BL/6 mouse assessed as induction of keratinocyte chemo-attractant levels in serum at 20 nmol, iv measured at 3 hrs post dose by Luminex beads assay. The class given is functional, organism-based. The method in brief:
as §2

Data set [9] addresses T1, Toll-like receptor 4. The data set can be described thus: Agonist activity at human TLR4 expressed in HEK293 blue cells assessed as induction of NF-kappaB activation-mediated SEAP production by measuring AUC after 20 to 24 hrs by colorimetric assay relative to N-cyclohexyl-2-(5-methyl-4-oxo-3-phenyl-4,5-dihydro-3H-pyrimido[5,4-b]indol-2-ylthio)acetamide. Type of data set: cell-based.

Data set [10] deals with Mus musculus. In words: Immunostimulatory activity in wild type C57BL/6 mouse assessed as induction of IP-10 levels in serum at 20 nmol, iv measured at 3 hrs post dose by Luminex beads assay. Type of data set: functional, organism-based. The method in brief: as §2
The nature of data set [11]: Cytotoxicity against C57BL/6 mouse primary BMDC assessed as cell viability at 5 uM after 18 hrs by MTT assay relative to control. The class given is cell-based. The following applies: primary BMDC (bone marrow-derived dendritic cells), read-out: Activity.
The target of data set [12] is T1, Toll-like receptor 4. In words: Agonist activity at TLR4 in human PBMC assessed as induction of IL-8 release at 0.1 to 10 uM after 18 hrs by ELISA. The method in brief:
(§4)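 PBMC isolated from blood-bank buffy coats, 1 × 10⁶/mL, stimulated with graded compound doses for 18 h at 37°C, 5% CO₂. IL-6 and IL-8 in supernatants measured by ELISA. Data are mean ± SEM, representative of three independent experiments. Two-way ANOVA with Dunnett's post hoc test.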

Data set [13] concerns the target T1, Toll-like receptor 4. The data set can be described thus: Agonist activity at TLR4 in human PBMC assessed as induction of IL-6 release at 0.1 to 10 uM after 18 hrs by ELISA. The method in brief:
as §4

The source made the active and inactive calls. The calls are words filed in the database; no cut-off is given here.

T1 sequence (O00206 whole entry): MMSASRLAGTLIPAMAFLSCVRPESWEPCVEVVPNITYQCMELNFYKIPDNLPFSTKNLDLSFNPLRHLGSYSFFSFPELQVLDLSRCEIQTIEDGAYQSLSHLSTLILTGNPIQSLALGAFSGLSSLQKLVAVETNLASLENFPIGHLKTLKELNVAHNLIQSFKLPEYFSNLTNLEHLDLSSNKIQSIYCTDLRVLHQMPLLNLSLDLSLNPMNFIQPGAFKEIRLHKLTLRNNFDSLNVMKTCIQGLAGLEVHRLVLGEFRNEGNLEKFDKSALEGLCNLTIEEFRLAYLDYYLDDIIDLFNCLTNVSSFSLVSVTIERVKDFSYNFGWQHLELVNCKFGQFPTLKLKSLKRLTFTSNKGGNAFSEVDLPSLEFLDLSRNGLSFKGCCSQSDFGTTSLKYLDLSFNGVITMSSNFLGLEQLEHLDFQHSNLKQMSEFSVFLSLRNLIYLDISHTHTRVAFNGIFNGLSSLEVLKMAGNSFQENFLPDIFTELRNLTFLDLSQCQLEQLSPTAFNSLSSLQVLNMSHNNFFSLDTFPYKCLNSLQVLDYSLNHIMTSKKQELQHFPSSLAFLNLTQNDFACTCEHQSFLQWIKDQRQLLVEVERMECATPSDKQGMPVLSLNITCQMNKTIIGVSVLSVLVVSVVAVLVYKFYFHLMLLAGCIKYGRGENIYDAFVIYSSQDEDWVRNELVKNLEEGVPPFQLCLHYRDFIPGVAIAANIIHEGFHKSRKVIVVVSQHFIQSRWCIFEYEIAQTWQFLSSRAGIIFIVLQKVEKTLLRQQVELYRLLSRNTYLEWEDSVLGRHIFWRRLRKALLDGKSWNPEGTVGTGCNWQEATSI

On to `Cn1c2c(c3nc(SCC(=O)NC4CCCCC4)n(-c4ccccc4)c(=O)c31)CCCCC2`, for which the figures for the EC50 on Toll-like receptor 4 [1] and at Toll-like receptor 4 [4] were above 10 µM and 8.8 µM, respectively. In addition, the outcome (with Mus musculus [2]; in [3]; in data set [5]; in the data set on Mus musculus [8]; in the data set on Mus musculus [10]) was Active. In addition, the Activity entry in the data set on HepG2 was “Non-Toxic”; in data set [6], 44%; in data set [7] it was 93%; at Toll-like receptor 4 [9], 46%. The viability at 18 h, 5 µM in data set [11] came to 95%.
Turning to `Cn1c2ccccc2c2nc(SCC(=O)NC3CCCCC3)n(-c3ccccc3)c(=O)c21`, the values for the concentration for a half-maximal effect (EC50) on Toll-like receptor 4 [1] and at Toll-like receptor 4 [4] were 8.26 µM and 3.17 µM, respectively. Further, the result (in the data set with Mus musculus [2]; in [3]; in data set [5]; on Toll-like receptor 4 [12]; in the data set on Mus musculus [8]; in the data set with Mus musculus [10]) was Active. For the same compound, on Toll-like receptor 4 [13], the result was Active. The Activity entry in the data set with HepG2 is “Non-Toxic”. Also, in data set [11], the viability at 18 h, 5 µM was 97 to 106%.
Consider `Cn1c2cc(C#N)ccc2c2nc(SCC(=O)NC3CCCCC3)n(-c3ccccc3)c(=O)c21`, for which the EC50 on Toll-like receptor 4 [1] and at Toll-like receptor 4 [4] was above 10 µM in each case. The Activity worked out at 6% in data set [6], 3% in [7] and 20% at Toll-like receptor 4 [9]. Also, in data set [11], the viability at 18 h, 5 µM amounted to 65%.
`Cn1c2ccc(-c3ccccc3)cc2c2nc(SCC(=O)NC3CCCCC3)n(-c3ccccc3)c(=O)c21`: the EC50 at Toll-like receptor 4 [1] amounted to 0.43 µM; at Toll-like receptor 4 [4], 0.82 µM. Further, the outcome (in the data set with Mus musculus [2]; in data set [3]; in [5]; at Toll-like receptor 4 [12]; in the data set with Mus musculus [8]; in the data set with Mus musculus [10]) was Active. Further, the outcome on Toll-like receptor 4 [13] was Active. The Activity result was “Non-Toxic” in the data set on HepG2, 223% in data set [6], 123% in data set [7] and 1560% on Toll-like receptor 4 [9]. Besides, in data set [11], the viability at 18 h, 5 µM was 93%.
Turning to `O=C(CCSc1nc2c([nH]c3ccccc32)c(=O)n1-c1ccccc1)NC1CCCCC1`, the EC50 at Toll-like receptor 4 [1] and on Toll-like receptor 4 [4] was above 10 µM throughout. The Activity turned out to be 3% in [6], 0% in data set [7] and 7% at Toll-like receptor 4 [9]. The viability at 18 h, 5 µM in data set [11] was determined as 58%.
For `Cn1c2ccc(-c3ccc4ccccc4c3)cc2c2nc(SCC(=O)NC3CCCCC3)n(-c3ccccc3)c(=O)c21`, the half-maximal effective concentration (EC50) on Toll-like receptor 4 [1] was determined as 0.92 µM; at Toll-like receptor 4 [4], 2.01 µM. Moreover, the result (in data set [3]; in [5]; at Toll-like receptor 4 [12]; at Toll-like receptor 4 [13]) was Active. In addition, the Activity entry in the data set on HepG2 is “Non-Toxic”; in [6], 78%; in [7], 137%; at Toll-like receptor 4 [9], 1300%. In [11], the viability at 18 h, 5 µM is 84%.
With `Cn1c2ccccc2c2nc(OCC(=O)NC3CCCCC3)n(-c3ccccc3)c(=O)c21`, the concentration for a half-maximal effect (EC50) at Toll-like receptor 4 [1] and on Toll-like receptor 4 [4] was above 10 µM in each case. Further, the Activity was 1% in [6], 0% in [7] and 9% at Toll-like receptor 4 [9]. Also, the viability at 18 h, 5 µM in data set [11] was 58%.
In the case of `C#Cc1ccc2c(c1)c1nc(SCC(=O)NC3CCCCC3)n(-c3ccccc3)c(=O)c1n2C`, the EC50 on Toll-like receptor 4 [1] worked out at 3.27 µM; at Toll-like receptor 4 [4], 2.74 µM. The results for the Activity (in data set [6]; in data set [7]; at Toll-like receptor 4 [9]) were 92%, 92% and 107%, respectively. Further, the viability at 18 h, 5 µM in [11] was found to be 81%.
